Laboratory results from publication PMC9200148 (The Journal of Infectious Diseases, 2020).
Values joined by “and” are separate entries in the source; they are usually repeats but may differ in a detail not shown here. Equal entries are not always repeated.

Legend:
RSV = conditions: cited from earlier work
[1] = Plasma pharmacokinetics after repeated nebulized dosing; format: in vivo, human
Method in brief: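 Healthy adults aged 18–55 received 5 mg nebulized by facemask every 12 h for 5 days (10 doses), with the first dose either in the morning (schedule A) or the evening (schedule B). Serial plasma samples were assayed by LC–MS/MS after liquid–liquid extraction, using a D4-labelled internal standard (LLOQ 0.1 ng/mL; range 0.1–100 ng/mL). Tmax was timed from the end of inhalation, and values are geometric means of both schedules.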

RSV-A Memphis 37b [2] = experiment: RSV challenge study: symptom score and mucous weight; format: in vivo, human; conditions: for AUC of mucous weight from baseline through day 12 / AUC of symptom score from baseline through day 12: LS mean (SD)
Method in brief: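 Volunteers with low serum neutralizing titres were challenged with RSV-A Memphis 37b. Dosing with 5 mg or placebo by nebulizer every 12 h for 5 days began about 12 h after RT-qPCR detection or on the morning of day 6, whichever came first. Symptoms were self-recorded in diaries three times daily, and mucus was weighed daily from used facial tissues. AUCs were computed and group means compared by t test in the ITT-I population.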

[3] = RSV challenge study: safety; format: in vivo, human
Method in brief: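 This was a randomized, single-blind, placebo-controlled study in healthy adults inoculated intranasally on day 0 and held in quarantine for 15 days. They received 5 mg or placebo by nebulizer and facemask every 12 h for 5 days. The ITT population comprised those inoculated who received at least one dose. Adverse events (counted as subjects reporting them), laboratory values, vital signs, ECG and spirometry were recorded through day 28 (±3 days).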

RSV-A Memphis 37b [4] = experiment: RSV challenge study: viral load in nasal wash by RT-qPCR; format: in vivo, human; conditions: for AUC VL from baseline through day 12 / Reduction in AUC VL vs placebo: 5 mg BID nebulized; for AUC VL from baseline through day 12 / Peak VL / Time to nondetectability (or <1 log) of RSV RNA / VL at 2.5 d (peak at placebo) after first dose / VL slope: baseline to 24 h after first dose / VL slope: baseline to 48 h after first dose: LS mean (SD)
Method in brief: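 Nasal washes collected twice daily were assayed for RSV RNA by RT-qPCR (Simplexa) and expressed as log10 PFUe/mL. ITT-I was defined as PCR-positive just before dosing, or positive on at least two later occasions. Nebulized 5 mg or placebo was given every 12 h for 5 days, starting about 12 h after detection or on day 6. Viral load AUC, peak and time to nondetectability were analysed by a mixed-effects model and t test.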

CS(=O)(=O)CCCn1c(Cn2c(=O)n(CC(F)(F)F)c3ccncc32)cc2cc(Cl)ccc21 [JNJ-53718678]
AUC reduction of viral load in RSV challenge study (RSV): 41%–53%

Cc1cnc(N2CC3(CCOCC3)C2)c(C(=O)Nc2ccc(C(=O)N3CCc4cc(C(=O)Nc5c(C)cccc5F)sc4-c4ccccc43)cc2)c1 [PC786, N-(2-fluoro-6-methylphenyl)-6-(4-(5-methyl-2-(7-oxa-2-azaspiro [3.5]nonan-2-yl)nicotinamido)benzoyl)-5,6-dihydro-4H-benzo[b]thieno[2,3-d]azepine-2-carboxamide]
Time at which steady state was reached ([1]; 5 mg BID): ≤ 4 days
AUC ([1]; human, inhaled, 5 mg): 11.7 ng·h/mL
Cmax ([1]; human, inhaled, 5 mg, Mean plasma Cmax, 5 mg BID nebulized): 1.5 ng/mL
half-life ([1]; human, inhaled, 5 mg, t½, apparent terminal half-life, geometric mean (CV%)): 12.1 h
Tmax ([1]; repeated 5 mg BID, median (range), after end of inhalation): 0.542 (0.383–2.08) h
AUC of mucous weight from baseline through day 12 (RSV-A Memphis 37b [2]; ITT-I): 11.8 (22.99) g × No. of days
AUC of symptom score from baseline through day 12 (RSV-A Memphis 37b [2]; ITT-I): 192.3 (244.97) score × h
Mean AUC of mucous weight lower than placebo (RSV-A Memphis 37b [2]; ITT-I, P = .1095): 38%
AUC of total symptom score lower than placebo (RSV-A Memphis 37b [2]; ITT-I, not statistically significant): 29%
AUC of mucous weight from baseline through day 12 (RSV-A Memphis 37b [2]; ITT-IS): 12.7 (24.69) g × No. of days
AUC of symptom score from baseline through day 12 (RSV-A Memphis 37b [2]; ITT-IS): 221.2 (252.05) score × h
Reduction of mean AUC of mucous weight vs placebo (RSV-A Memphis 37b [2]; ITT-IS, P = .0126): 46%
Conjunctivitis attributed to study drug, subjects ([3]; ITT (n = 28), 5 mg BID): 0 No. (%)
FEV1 decreased attributed to study drug, subjects ([3]; ITT (n = 28), 5 mg BID): 0 No. (%)
Headache attributed to study drug, events ([3]; ITT (n = 28), 5 mg BID): 1 No. of Events
Headache attributed to study drug, subjects ([3]; ITT (n = 28), 5 mg BID): 1 (3.6) No. (%)
No. of subjects with AEs attributed to study drug ([3]; ITT (n = 28), 5 mg BID): 1 (3.6) No. (%)
Photophobia attributed to study drug, subjects ([3]; ITT (n = 28), 5 mg BID): 0 No. (%)
No. of subjects with AEs (TEAEs) ([3]; ITT (n = 28), 5 mg BID, first dose to day 28): 12 No. (%) and 12 (42.9) No. (%)
Serious adverse events, deaths, other significant AEs ([3]; nebulized 5 mg BID for 5 days): no serious adverse events
Tolerability ([3]; nebulized 5 mg BID for 5 days, healthy subjects inoculated with RSV): well tolerated
AUC VL from baseline through day 12 (RSV-A Memphis 37b [4]; ITT-I (n = 22)): 274.1 log10 PFUe/mL × h and 274.1 (234.42) log10 PFUe/mL × h
Reduction in AUC VL vs placebo (RSV-A Memphis 37b [4]; ITT-I): 32.57%
Peak VL (RSV-A Memphis 37b [4]; ITT-I): 3.4 (1.76) log10 PFUe/mL
Time to nondetectability (or <1 log) of RSV RNA (RSV-A Memphis 37b [4]; ITT-I): 4.6 (3.75) d
VL at 2.5 d (peak at placebo) after first dose (RSV-A Memphis 37b [4]; ITT-I): 2.0 (1.82) log10 PFUe/mL
VL slope: baseline to 24 h after first dose (RSV-A Memphis 37b [4]; ITT-I): 0.8 (1.89) log10 PFUe/mL/24 h
VL slope: baseline to 48 h after first dose (RSV-A Memphis 37b [4]; ITT-I): 0.6 (1.52) log10 PFUe/mL/48 h
AUC VL from baseline through day 12 (RSV-A Memphis 37b [4]; ITT-IS (n = 19, post hoc)): 325.8 (199.19) log10 PFUe/mL × h
Reduction in AUC VL vs placebo (RSV-A Memphis 37b [4]; ITT-IS): 34% and 34.25%
Peak VL (RSV-A Memphis 37b [4]; ITT-IS): 3.7 (1.30) log10 PFUe/mL
Time to nondetectability (or <1 log) of RSV RNA (RSV-A Memphis 37b [4]; ITT-IS): 4.9 (4.13) d
VL at 2.5 d (peak at placebo) after first dose (RSV-A Memphis 37b [4]; ITT-IS): 2.3 (1.66) log10 PFUe/mL
VL slope: baseline to 24 h after first dose (RSV-A Memphis 37b [4]; ITT-IS): 0.7 (1.50) log10 PFUe/mL/24 h
VL slope: baseline to 48 h after first dose (RSV-A Memphis 37b [4]; ITT-IS): 0.6 (1.45) log10 PFUe/mL/48 h
